Laboratory results published in ChEMBL document CHEMBL4196209, “Validation of Matrix Metalloproteinase-9 (MMP-9) as a Novel Target for Treatment of Diabetic Foot Ulcers in Humans and Discovery of a Potent and Selective Small-Molecule MMP-9 Inhibitor That Accelerates Healing” (J Med Chem, 2018).
Active and inactive are the calls of the source. No cut-off for these calls is given here.

Experiments:
[1] = target: T1, Interstitial collagenase (Homo sapiens) (UniProt P03956); assay: Inhibition of human recombinant MMP1 catalytic domain using Mca-Lys-Pro-Leu-Gly-Leu-Dpa-Ala-Arg-NH2 substrate
T1 sequence (whole entry): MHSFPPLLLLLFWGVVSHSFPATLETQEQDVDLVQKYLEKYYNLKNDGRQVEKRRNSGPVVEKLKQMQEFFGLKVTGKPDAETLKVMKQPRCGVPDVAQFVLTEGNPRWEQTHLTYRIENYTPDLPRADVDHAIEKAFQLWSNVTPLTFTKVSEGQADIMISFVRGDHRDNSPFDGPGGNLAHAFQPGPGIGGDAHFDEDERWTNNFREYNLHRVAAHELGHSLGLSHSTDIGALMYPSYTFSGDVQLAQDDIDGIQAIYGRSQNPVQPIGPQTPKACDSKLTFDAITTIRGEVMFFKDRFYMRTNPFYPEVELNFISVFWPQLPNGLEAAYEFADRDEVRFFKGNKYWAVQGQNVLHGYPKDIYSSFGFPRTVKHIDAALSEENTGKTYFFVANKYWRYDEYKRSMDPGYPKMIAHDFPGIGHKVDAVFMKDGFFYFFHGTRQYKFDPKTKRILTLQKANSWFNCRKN
How it was run: (§1)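 Fluorogenic continuous assay of recombinant enzymes; Mca-KPLGL-Dpa-AR-NH2 substrate for MMP-1, MMP-8, ADAM10; Mca-PLAQAV-Dpa-RSSSR-NH2 for ADAM9; MOCAc-PLGL-A2pr(Dnp)-AR-NH2 for MMP-2, MMP-9, MMP-14 with Km determined beforehand. Inhibitor stocks 10 mM in DMSO; duplicates, repeated three times; Ki for slow-binding inhibitors from koff/kon.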

Mus musculus [2] = assay: Inhibition of MMP9 activity in db/db BKS.Cg-Dock7m+/+ Lepr db/J mouse model of full-thickness excision using DQ-gelatin substrate at 50 ug/wound/day for 14 days dosed topically 1 day after wound creation by in-situ zymography; format: functional, organism-based
Mus musculus [3] = assay: Reduction in NFkappaB p65 protein levels generation in db/db BKS.Cg-Dock7m+/+ Lepr db/J mouse model of full-thickness excision at 50 ug/wound/day for 7 days dosed topically 1 day after wound creation by ELISA; format: functional, organism-based
Mus musculus [4] = assay: Induction of wound healing in db/db BKS.Cg-Dock7m+/+ Lepr db/J mouse model of full-thickness excision assessed as increase in re-epithelialization at 50 ug/wound/day for 14 days dosed topically 1 day after wound creation by H and E staining; format: functional, organism-based
How it was run: (§2)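 Female db/db mice (8 weeks, ~40 g) with 8 mm full-thickness dorsal excision wound, Tegaderm-covered; from day 1, 100 µL of 0.5 mg/mL aqueous solution (50 µg/wound/day) or water vehicle topically once daily for 14 days. Wounds measured days 0, 7, 10, 14; cryosections for H&E re-epithelialization and DQ-collagen in-situ zymography, n = 3/group/time point.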

[5] = target: Stromelysin-1 (Homo sapiens) (UniProt P08254); assay: Inhibition of human recombinant MMP3 catalytic domain at 100 uM using MOCAc-Arg-Pro-Lys-Pro-Val-Glu-Nva-Trp-Arg-Lys(Dnp)-NH2 substrate
Salmonella typhimurium = assay: Mutagenicity in Salmonella typhimurium by Ames test; format: toxicity, organism-based; settings: salmonella enterica subsp. enterica serovar typhimurium
[6] = target: Matrix metalloproteinase-14 (Homo sapiens, UniProt P50281); assay: Slow binding inhibition of human recombinant MMP14 catalytic domain using MOCAc-Pro-Leu-Gly-Leu-A2pr(Dnp)-Ala-Arg-NH2 substrate; how it was run: as §1
[7] = target: T2, Matrilysin (Homo sapiens) (UniProt P09237); assay: Inhibition of human recombinant MMP7 at 100 uM using MOCAc-Pro-Leu-Gly-Leu-A2pr(Dnp)-Ala-Arg-NH2 substrate
T2 sequence (whole entry): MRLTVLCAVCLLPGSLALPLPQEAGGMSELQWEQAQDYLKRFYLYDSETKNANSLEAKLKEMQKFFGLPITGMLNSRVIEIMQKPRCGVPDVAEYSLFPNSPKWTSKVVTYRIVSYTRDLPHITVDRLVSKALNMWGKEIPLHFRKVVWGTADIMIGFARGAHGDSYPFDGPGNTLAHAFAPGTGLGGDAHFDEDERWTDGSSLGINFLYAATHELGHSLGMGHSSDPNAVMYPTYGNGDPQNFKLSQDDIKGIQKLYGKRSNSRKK

in vivo = settings: C57BLKS/6J db/db, mouse, plasma, topical or ocular, 2 mg/kg
[8] = target: T3, Disintegrin and metalloproteinase domain-containing protein 9 (Homo sapiens) (UniProt Q13443); assay: Inhibition of human recombinant ADAM9 at 100 uM using Mca-Pro-Leu-Ala-Gln-Ala-Val-Dpa-Arg-Ser-Ser-Ser-Arg-NH2 substrate; how it was run: as §1
T3 sequence (whole entry): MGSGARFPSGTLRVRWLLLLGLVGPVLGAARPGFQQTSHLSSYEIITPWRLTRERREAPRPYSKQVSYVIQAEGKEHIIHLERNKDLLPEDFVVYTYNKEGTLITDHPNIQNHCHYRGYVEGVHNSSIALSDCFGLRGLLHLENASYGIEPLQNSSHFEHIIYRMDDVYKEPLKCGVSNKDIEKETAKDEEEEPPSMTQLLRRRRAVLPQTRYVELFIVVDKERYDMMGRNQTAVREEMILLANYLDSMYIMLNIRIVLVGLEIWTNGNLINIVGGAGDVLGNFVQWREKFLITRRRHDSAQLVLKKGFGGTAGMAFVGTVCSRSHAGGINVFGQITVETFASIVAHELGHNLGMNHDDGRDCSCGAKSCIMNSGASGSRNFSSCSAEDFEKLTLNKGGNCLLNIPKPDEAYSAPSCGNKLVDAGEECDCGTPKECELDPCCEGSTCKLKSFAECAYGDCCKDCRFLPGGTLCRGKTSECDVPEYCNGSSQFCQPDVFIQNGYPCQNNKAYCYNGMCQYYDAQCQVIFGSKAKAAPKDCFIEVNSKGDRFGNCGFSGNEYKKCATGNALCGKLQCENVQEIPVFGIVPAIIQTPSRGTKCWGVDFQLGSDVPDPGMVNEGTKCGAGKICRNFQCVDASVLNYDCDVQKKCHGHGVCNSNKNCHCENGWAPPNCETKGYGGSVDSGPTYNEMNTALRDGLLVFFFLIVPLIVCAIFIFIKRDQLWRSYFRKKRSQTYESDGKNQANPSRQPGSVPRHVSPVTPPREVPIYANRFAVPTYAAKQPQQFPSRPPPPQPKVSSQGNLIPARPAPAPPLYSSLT

[9] = AUC in C57BLKS/6J db/db mouse plasma at 2 mg/kg applied topically to wounds as single administration by UPLC-MRM analysis; format: ADME, organism-based; settings: topical or ocular
Mus musculus [10] = assay: Reduction in NFkappaB p65 protein levels generation in db/db BKS.Cg-Dock7m+/+ Lepr db/J mouse model of full-thickness excision assessed as p65 AUC level at 50 ug/wound/day for 7 days dosed topically 1 day after wound creation by ELISA (reference value: 834 +/- 121 ug/mg.day); format: functional, organism-based
[11] = target: T4, Disintegrin and metalloproteinase domain-containing protein 10 (Homo sapiens) (UniProt O14672); assay: Inhibition of human recombinant ADAM10 at 100 uM using Mca-Lys-Pro-Leu-Gly-Leu-Dpa-Ala-Arg-NH2 substrate; how it was run: as §1
T4 sequence (whole entry): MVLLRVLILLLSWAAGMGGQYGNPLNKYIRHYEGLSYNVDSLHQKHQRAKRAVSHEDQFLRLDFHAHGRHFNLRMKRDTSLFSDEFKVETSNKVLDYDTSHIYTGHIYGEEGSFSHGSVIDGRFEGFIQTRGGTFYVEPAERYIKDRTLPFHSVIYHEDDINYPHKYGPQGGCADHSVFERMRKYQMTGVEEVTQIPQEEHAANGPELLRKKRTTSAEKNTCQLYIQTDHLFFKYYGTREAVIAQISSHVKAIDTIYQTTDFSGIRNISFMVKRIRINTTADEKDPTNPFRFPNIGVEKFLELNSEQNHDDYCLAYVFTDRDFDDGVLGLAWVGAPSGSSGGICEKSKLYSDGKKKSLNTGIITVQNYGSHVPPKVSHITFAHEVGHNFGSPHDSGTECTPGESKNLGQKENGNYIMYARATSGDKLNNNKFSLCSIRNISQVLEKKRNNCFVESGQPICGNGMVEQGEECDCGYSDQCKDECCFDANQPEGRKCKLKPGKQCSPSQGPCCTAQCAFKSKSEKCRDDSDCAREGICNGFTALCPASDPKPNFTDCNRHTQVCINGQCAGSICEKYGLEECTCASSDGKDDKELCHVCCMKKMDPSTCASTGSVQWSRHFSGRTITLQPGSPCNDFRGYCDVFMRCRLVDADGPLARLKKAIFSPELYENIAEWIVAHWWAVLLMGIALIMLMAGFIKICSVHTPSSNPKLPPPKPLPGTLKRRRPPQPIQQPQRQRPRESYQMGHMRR

[12] = AUC in C57BLKS/6J db/db mouse plasma at 2 mg/kg, iv dosed as single administration by UPLC-MRM analysis; format: ADME, organism-based
[13] = target: T1, Interstitial collagenase (Homo sapiens); assay: Inhibition of human recombinant MMP1 catalytic domain at 100 uM using Mca-Lys-Pro-Leu-Gly-Leu-Dpa-Ala-Arg-NH2 substrate; how it was run: as §1
Mus musculus [14] = assay: Reduction in ROS generation in db/db BKS.Cg-Dock7m+/+ Lepr db/J mouse model of full-thickness excision at 50 ug/wound/day for 3 days dosed topically 1 day after wound creation by L-012 dye based assay; format: functional, organism-based
How it was run: (§3)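 Wounded db/db mice dosed topically with 50 µg/wound/day or water vehicle; on days 1, 2, 3 and 7 post-wounding, anaesthetised with 2% isoflurane, injected ip with 200 µL L-012 (5 mg/mL in PBS), and bioluminescence imaged immediately at 5-min intervals; n = 3/group/time point.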

Mus musculus [15] = assay: Reduction in ROS generation in db/db BKS.Cg-Dock7m+/+ Lepr db/J mouse model of full-thickness excision at 50 ug/wound/day for 7 days dosed topically 1 day after wound creation by L-012 dye based assay; format: functional, organism-based; how it was run: as §3
[16] = target: 72 kDa type IV collagenase (Homo sapiens, UniProt P08253); assay: Slow binding inhibition of human recombinant MMP2 using MOCAc-Pro-Leu-Gly-Leu-A2pr(Dnp)-Ala-Arg-NH2 substrate; how it was run: as §1
Mus musculus [17] = assay: Reduction in NFkappaB p65 protein levels generation in db/db BKS.Cg-Dock7m+/+ Lepr db/J mouse model of full-thickness excision at 50 ug/wound/day for 1 day dosed topically 1 day after wound creation by ELISA; format: functional, organism-based
Mus musculus [18] = assay: Inhibition of MMP8 activity in db/db BKS.Cg-Dock7m+/+ Lepr db/J mouse model of full-thickness excision using DQ-collagen substrate at 50 ug/wound/day for 14 days dosed topically 1 day after wound creation by in-situ zymography; format: functional, organism-based; how it was run: as §2
Mus musculus [19] = assay: Induction of wound healing in db/db BKS.Cg-Dock7m+/+ Lepr db/J mouse model of full-thickness excision at 50 ug/wound/day for 14 days dosed topically 1 day after wound creation; format: functional, organism-based; how it was run: as §2
Mus musculus [20] = assay: Reduction in NFkappaB p65 protein levels generation in db/db BKS.Cg-Dock7m+/+ Lepr db/J mouse model of full-thickness excision at 50 ug/wound/day for 2 days dosed topically 1 day after wound creation by ELISA; format: functional, organism-based
Mus musculus [21] = assay: Induction of wound healing in db/db BKS.Cg-Dock7m+/+ Lepr db/J mouse model of full-thickness excision at 50 ug/wound/day for 7 days dosed topically 1 day after wound creation; format: functional, organism-based; how it was run: as §2

Chain of Stromelysin-1 (Homo sapiens) (P08254 100-477 limits assumed): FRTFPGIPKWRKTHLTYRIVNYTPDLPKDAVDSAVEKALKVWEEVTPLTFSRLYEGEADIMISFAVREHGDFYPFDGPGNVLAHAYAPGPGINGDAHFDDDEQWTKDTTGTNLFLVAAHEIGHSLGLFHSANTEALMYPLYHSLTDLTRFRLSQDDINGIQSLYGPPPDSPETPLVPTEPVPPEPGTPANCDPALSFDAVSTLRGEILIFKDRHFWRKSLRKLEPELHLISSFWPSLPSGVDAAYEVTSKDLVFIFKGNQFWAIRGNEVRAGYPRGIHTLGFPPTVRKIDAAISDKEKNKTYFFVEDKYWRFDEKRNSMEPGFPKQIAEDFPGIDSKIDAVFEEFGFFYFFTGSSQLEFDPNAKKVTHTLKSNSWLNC
Chain of 72 kDa type IV collagenase (P08253 whole entry): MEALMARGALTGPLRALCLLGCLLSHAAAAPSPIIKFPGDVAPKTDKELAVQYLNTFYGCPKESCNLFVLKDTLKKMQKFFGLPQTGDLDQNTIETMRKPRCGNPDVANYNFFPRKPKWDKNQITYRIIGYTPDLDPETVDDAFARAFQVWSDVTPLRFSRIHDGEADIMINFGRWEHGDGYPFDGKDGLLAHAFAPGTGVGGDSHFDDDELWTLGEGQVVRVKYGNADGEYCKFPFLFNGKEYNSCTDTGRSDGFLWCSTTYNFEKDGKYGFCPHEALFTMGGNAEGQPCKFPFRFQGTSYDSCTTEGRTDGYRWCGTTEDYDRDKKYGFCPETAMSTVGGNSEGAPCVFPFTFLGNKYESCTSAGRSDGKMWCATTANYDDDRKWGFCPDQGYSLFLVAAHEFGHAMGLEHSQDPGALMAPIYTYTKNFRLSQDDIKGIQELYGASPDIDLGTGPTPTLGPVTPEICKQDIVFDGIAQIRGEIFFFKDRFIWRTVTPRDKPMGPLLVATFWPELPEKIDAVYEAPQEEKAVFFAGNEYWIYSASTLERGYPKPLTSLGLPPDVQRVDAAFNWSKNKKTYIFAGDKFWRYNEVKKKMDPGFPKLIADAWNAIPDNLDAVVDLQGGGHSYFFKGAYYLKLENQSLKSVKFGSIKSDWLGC

Compound | inhibition (Mus musculus [2]) | Activity (Mus musculus [4]) | inhibition [5] [%] | Ki [6] [nM] | inhibition [7] [%] | inhibition [8] [%] | inhibition [11] [%] | inhibition [13] [%] | Ki [16] [nM] | inhibition (Mus musculus [18]) | Activity (Mus musculus [19]) | also measured
O=S(=O)(CC1CS1)c1ccc(Oc2ccc(O)cc2)cc1 (stereo not drawn) | – | – | – | – | – | – | – | – | – | – | – | A0.5 [1]: Nottraceable
Cl.NCc1ccc(Oc2ccc(S(=O)(=O)C[C@H]3CS3)cc2)cc1 | Active | Active | 37 | 119 | 20 | 41 | 13 | 22 | 127 | inactive | Active | Activity (Mus musculus [3]): Active; Activity (Salmonella typhimurium): Non-Toxic; bioavailability (in vivo): 3.7%; AUC [9]: 0.0217 µM·h; AUC (Mus musculus [10]): 492 µg/mg/day; AUC [12]: 0.583 µM·h; Activity (Mus musculus [14]): Active; Activity (Mus musculus [15]): Active; Activity (Mus musculus [17]): Active; Activity (Mus musculus [20]): Active; Activity (Mus musculus [21]): Active
NCc1ccc(Oc2ccc(S(=O)(=O)CC3CS3)cc2)cc1 (racemic) | Active | Active | 23 | – | 1 | 31 | 14 | 4 | – | Active | inactive | –
NCc1ccc(Oc2ccc(S(=O)(=O)C[C@@H]3CS3)cc2)cc1 | Active | Active | 22 | 53 | 15 | 25 | 5 | 24 | 37 | Active | inactive | –
